Results from ChEMBL document CHEMBL3813647, “Discovery of an Orally Active and Liver-Targeted Prodrug of 5-Fluoro-2'-Deoxyuridine for the Treatment of Hepatocellular Carcinoma” (J Med Chem, 2016).

Assays:
Mus musculus [1] = assay: Toxicity in KM mouse assessed as damage to spleen at 2 to 3 g/kg, administered through oral gavage after 15 days; conditions: in vivo, 360 h
Mus musculus [2] = assay: Toxicity in KM mouse implanted with mouse H22 cells assessed as body weight level at 130 mg/kg administered daily through oral gavage after 8 days (reference value: 21.7 to 22.3 g); type: organism-based; conditions: in vivo, 192 h
Liver [3] = assay: Cmax in Sprague-Dawley rat liver assessed as 5-FU formation at 52.17 mg/kg administered through oral gavage measured up to 24 hrs by HPLC-MS/MS analysis; type: ADME, organism-based; parameters: dose 52.17 mg/kg, route oral; conditions: in vivo
In short: (§1)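 Male Sprague-Dawley rats (220 ± 20 g), single gavage of 0.096 mmol/kg. FDUR was dosed in H2O; the prodrugs were dosed in 20% hydroxypropyl-β-cyclodextrin. n = 3 per time point, sampled at 0.25–24 h. Plasma (EDTA-K2, cardiac puncture) and freeze-clamped liver were homogenized in 20 mM EDTA-K2/70% MeOH. Analytes measured by HPLC-MS/MS in ESI negative mode.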

Mus musculus [4] = assay: Toxicity in KM mouse assessed as weight loss at 2 to 3 mg/kg, administered through oral gavage after 1 to 5 days; type: organism-based; conditions: in vivo, in the assay text read “2 to 3 g/kg” for “2 to 3 mg/kg”
In short: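 Female KM mice (20 2 g), fasted overnight, 5 per group. Single oral gavage at 2 or 3 g/kg in 57% hydroxypropyl-β-cyclodextrin. Watched continuously for 4 h, intermittently to 24 h, then occasionally to day 15 for weight, appetite and behaviour. Mean body weight change tracked days 1–15. Organs examined macroscopically at sacrifice on day 15.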

Liver [5] = assay: Drug metabolism in Sprague-Dawley rat liver S9 fraction assessed as (S)-2-((R)-(((2R,3S,5R)-5-(5-fluoro-2,4-dioxo-3,4-dihydropyrimidin-1(2H)-yl)-3-hydroxytetrahydrofuran-2-yl)methoxy)(2-methylbenzyloxy)phosphorylamino)propanoate formation at 20 ug/mL after 20 mins by HPLC-MS/MS analysis in absence of NADPH; type: ADME; conditions: s9, 20 min
In short: (§2)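 Rat liver S9 (10 mg/mL) incubated with compound at 20 μg/mL. Parent, intermediate A and FdUMP followed over time by HPLC-MS/MS. Negative control run without NADPH.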

[6] = Cytotoxicity against human SMMC7721 cells assessed as reduction in cell viability after 72 hrs by MTT assay; type: functional, cell-based; conditions: SMMC-7721, 72 h
In short: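 Cells in RPMI-1640 with 10% FBS, seeded at 4 × 10³ per well and attached for 24 h. Compound (DMSO ≤0.5% final) added for 72 h at 37 °C, 5% CO2. Viability read by MTT. IC50 set against 0.5% DMSO-treated cells taken as 100% viable. Mean of two independent experiments, each run in triplicate.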

Mus musculus [7] = assay: Toxicity in KM mouse assessed as damage to liver at 2 to 3 g/kg, administered through oral gavage after 15 days; conditions: in vivo, 360 h
Plasma [8] = assay: AUC (infinity) in Sprague-Dawley rat plasma assessed as FDUR formation at 52.17 mg/kg administered through oral gavage measured up to 24 hrs by HPLC-MS/MS analysis; type: ADME, organism-based; parameters: dose 52.17 mg/kg, time infinity, route oral; conditions: in vivo
In short: as §1

Mus musculus [9] = assay: Toxicity in KM mouse assessed as damage to lung at 2 to 3 g/kg, administered through oral gavage after 15 days; conditions: in vivo, 360 h
Liver [10] = assay: AUC (infinity) in Sprague-Dawley rat liver assessed as 5-FU formation at 52.17 mg/kg administered through oral gavage measured up to 24 hrs by HPLC-MS/MS analysis; type: ADME, organism-based; parameters: dose 52.17 mg/kg, route oral, time infinity; conditions: in vivo
In short: as §1

[11] = Ratio of FDUR AUC (infinity) in Sprague-Dawley rat liver to FDUR AUC (infinity) in Sprague-Dawley rat plasma at 52.17 mg/kg administered through oral gavage; type: ADME, organism-based; conditions: other tissue
Plasma [12] = assay: AUC (infinity) in Sprague-Dawley rat plasma assessed as (S)-2-((R)-(((2R,3S,5R)-5-(5-fluoro-2,4-dioxo-3,4-dihydropyrimidin-1(2H)-yl)-3-hydroxytetrahydrofuran-2-yl)methoxy)(2-methylbenzyloxy)phosphorylamino)propanoate formation at 52.17 mg/kg administered through oral gavage measured up to 24 hrs by HPLC-MS/MS analysis; type: ADME, organism-based; parameters: dose 52.17 mg/kg, time infinity, route oral; conditions: in vivo
In short: as §1

Liver [13] = assay: Drug metabolism in Sprague-Dawley rat liver S9 fraction assessed as FdUMP formation at 20 ug/mL preincubated for 5 mins followed by NADPH addition measured at 20 mins by HPLC-MS/MS analysis; type: ADME, subcellular; conditions: s9, 20 min
In short: as §2

[14] = Ratio of metabolite A AUC (infinity) in Sprague-Dawley rat liver to (S)-2-((R)-(((2R,3S,5R)-5-(5-fluoro-2,4-dioxo-3,4-dihydropyrimidin-1(2H)-yl)-3-hydroxytetrahydrofuran-2-yl)methoxy)(2-methylbenzyloxy)phosphorylamino)propanoate AUC (infinity) in Sprague-Dawley rat plasma at 52.17 mg/kg administered through oral gavage; type: ADME, organism-based; conditions: in vivo
H22 [15] = assay: Antitumor activity against mouse H22 cells implanted in KM mouse assessed as tumor growth inhibition at 260 mg/kg administered daily through oral gavage after 8 days; type: functional; conditions: 192 h
In short: (§3)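 Syngeneic H22 hepatoma: 2 × 10⁶ cells injected s.c. in the axilla (0.9% saline) of female KM mice, n = 10 per group. From day 2, daily oral gavage for 8 days. Test agent given in 35% PEG400; sorafenib suspended in 0.5% CMC-Na. Tumor weight taken on day 8; inhibition rate calculated versus the vehicle group.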

H22 [16] = assay: Antitumor activity against mouse H22 cells implanted in KM mouse assessed as tumor growth inhibition at 130 mg/kg administered daily through oral gavage after 8 days; type: functional; conditions: 192 h
In short: as §3

Plasma [17] = assay: Cmax in Sprague-Dawley rat plasma assessed as (S)-2-((R)-(((2R,3S,5R)-5-(5-fluoro-2,4-dioxo-3,4-dihydropyrimidin-1(2H)-yl)-3-hydroxytetrahydrofuran-2-yl)methoxy)(2-methylbenzyloxy)phosphorylamino) propanoate formation at 52.17 mg/kg administered through oral gavage measured up to 24 hrs by HPLC-MS/MS analysis; type: ADME, organism-based; parameters: dose 52.17 mg/kg, route oral; conditions: in vivo
In short: as §1

Plasma [18] = assay: Drug metabolism in Sprague-Dawley rat plasma assessed as o-methylhippuric acid formation; type: ADME, cell-free
[19] = Half life in rat plasma by HPLC analysis; type: ADME, cell-free
In short: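 Rat plasma, 37 °C. Compound added from a 2.5 mM stock, sampled at 0–24 h, quenched with MeOH. Analyzed by HPLC-UV at 267 nm (C8 column, MeOH:H2O 68:32). Triplicate samples.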

Mus musculus [20] = assay: Toxicity in KM mouse assessed as damage to kidney at 2 to 3 g/kg, administered through oral gavage after 15 days; conditions: in vivo, 360 h
[21] = Ratio of FdUMP AUC (infinity) in Sprague-Dawley rat liver to FDUR AUC (infinity) in Sprague-Dawley rat plasma at 52.17 mg/kg administered through oral gavage; type: ADME, organism-based; conditions: in vivo
In short: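 Male Sprague-Dawley rats (220 20 g), single gavage of 0.096 mmol/kg prodrug in 20% hydroxypropyl-β-cyclodextrin. Blood by cardiac puncture under isoflurane and liver at 0.25–24 h, n = 3 per time point. Liver freeze-clamped and homogenized in 20 mM EDTA-K2/70% MeOH. FdUMP (liver) and FDUR (plasma) by HPLC-MS/MS, negative ESI. Index = AUC(inf) liver FdUMP / AUC(inf) plasma FDUR.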

Liver [22] = assay: Cmax in Sprague-Dawley rat liver assessed as (S)-2-((R)-(((2R,3S,5R)-5-(5-fluoro-2,4-dioxo-3,4-dihydropyrimidin-1(2H)-yl)-3-hydroxytetrahydrofuran-2-yl)methoxy)(2-methylbenzyloxy)phosphorylamino)propanoate formation at 52.17 mg/kg administered through oral gavage measured up to 24 hrs by HPLC-MS/MS analysis; type: ADME, organism-based; parameters: dose 52.17 mg/kg, route oral; conditions: in vivo
In short: as §1

Mus musculus [23] = assay: Toxicity in KM mouse implanted with mouse H22 cells assessed as body weight level at 65 mg/kg administered daily through oral gavage after 8 days (reference value: 21.7 to 22.3 g); type: organism-based; conditions: in vivo, 192 h
Liver [24] = assay: Drug metabolism in Sprague-Dawley rat liver assessed as o-methylhippuric acid formation; type: ADME, tissue-based

Cc1ccccc1CO[P@](=O)(N[C@@H](C)C(=O)OC(C)C)OC[C@H]1O[C@@H](n2cc(F)c(=O)[nH]c2=O)C[C@@H]1O
Activity (Mus musculus [1]): Non-toxic
Activity (Mus musculus [2]): 23.8 g
Cmax (Liver [3]): 139 ng/g
Activity (Mus musculus [4]): Non-toxic
Drug metabolism (Liver [5]): metabolite_detected
IC50 [6]: 250 µM
Activity (Mus musculus [7]): Non-toxic
AUC (Plasma [8]): 26 ng·h/mL
Activity (Mus musculus [9]): Non-toxic
AUC (Liver [10]): 257 ng·h/g
Ratio AUC [11]: 59.3
AUC (Plasma [12]): 316 ng·h/mL
Drug metabolism (Liver [13]): metabolite_detected
Ratio AUC [14]: 17.4
inhibition in vivo at 260 mg/kg (H22 [15]): 72.5%
inhibition in vivo at 130 mg/kg (H22 [16]): 61.7%
Cmax (Plasma [17]): 234 ng/mL
Drug metabolism (Plasma [18]): metabolite_detected
half-life [19]: < 4.98 min
Activity (Mus musculus [20]): Non-toxic
Ratio AUC [21]: 20.9
Cmax (Liver [22]): 3673 ng/g
Activity (Mus musculus [23]): 25.9 g
Drug metabolism (Liver [24]): metabolite_detected
